The values that follow come from ChEMBL document CHEMBL1208679, “Synthesis and evaluation of a new series of Neuropeptide S receptor antagonists” (Bioorg Med Chem Lett, 2010).

Calls of active or inactive are those of the source. The calls are words filed in the database; no cut-off is given here.

Data set [1] addresses T1, Neuropeptide S receptor (Homo sapiens, UniProt Q6W5P4).
T1 sequence (Q6W5P4 whole entry): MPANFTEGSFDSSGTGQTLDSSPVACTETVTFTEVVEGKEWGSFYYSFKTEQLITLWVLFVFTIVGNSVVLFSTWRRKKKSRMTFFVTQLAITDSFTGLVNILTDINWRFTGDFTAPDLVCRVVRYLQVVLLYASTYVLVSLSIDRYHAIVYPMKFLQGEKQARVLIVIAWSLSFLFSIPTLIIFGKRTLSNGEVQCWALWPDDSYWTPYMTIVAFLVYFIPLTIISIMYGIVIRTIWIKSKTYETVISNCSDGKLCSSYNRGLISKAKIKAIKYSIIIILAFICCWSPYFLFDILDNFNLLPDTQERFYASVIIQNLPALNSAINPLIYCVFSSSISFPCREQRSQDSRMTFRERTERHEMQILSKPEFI
The data set can be described thus: Antagonist activity at human recombinant NPS receptor expressed in CHOK1 cells assessed as inhibition of NPS-induced calcium mobilization by FLIPR assay. The data set is classed as functional, cell-based, CHO-K1. The method, boiled down: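 Dual-sequence FLIPR Ca2+ mobilization in CHOK1 cells expressing recombinant NPSR, plated 24 h before the run. Fluo4AM dye loaded 1 h at 37 °C, 5% CO2. Cells incubated with titrated compound for 4 min, then an EC80 of human NPS added and read for another 4 min. Inhibition calculated against NPS-stimulated control wells. IC50 from 4-parameter logistic fits, averaged over at least two experiments.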

The target in data set [2] is T2, MDR1 (ABCB1, P-glycoprotein) (Homo sapiens, UniProt P08183). The data set can be described thus: (§1) Permeability of the compound assessed as MDR1-passive permeability by cell based assay. The note with it: not told; read-out: permeability. The method, boiled down:
(§2)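 Passive permeability expressed as Papp in 10^-6 cm/s.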

Data set [3] in a line: Protein binding in human plasma. The note with it: read-out: PPB (converted).
The target of data set [4] is T2, MDR1 (ABCB1, P-glycoprotein). Description: Permeability of the compound assessed as MDR1-mediated directional transport ratio by cell based assay. The note with it: not told. The method, boiled down:
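MDR1 directional transport ratio, calculated as (B to A)/(A to B). Average of three experiments.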

Data set [5] can be described thus: Drug level in rat brain at 30 mg/kg, ip after 0.5 hrs. Type of data set: ADME, organism-based. The arrangement: dose 30 mg/kg, route intraperitoneal. The note with it: read-out: Drug uptake. The method, boiled down:
(§3)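 Rats dosed 30 mg/kg ip. Plasma, brain and CSF levels measured at 0.5 h and 2.0 h and reported in nM.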

Data set [6] deals with Rattus norvegicus. Description: Ex vivo receptor occupancy in ip dosed rat brain anterior olfactory nucleus assessed inhibition of [125I]NPS binding after 30 mins. Type of data set: functional, organism-based. In outline: (§4)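 Compound given 30 mg/kg ip in 25% HPB cyclodextrin. Brain taken 30 min after dosing (n = 4 rats, 2–3 sections/rat). Tissue sections incubated with 0.5 nM 125I-hNPS for 30 min, with 2 µM unlabeled hNPS defining nonspecific binding. Mean percent occupancy in AON, DEN or SC relative to vehicle was plotted against plasma compound concentration, with IC50 from nonlinear regression.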

A short description of data set [7]: Drug level in rat plasma at 30 mg/kg, ip after 2 hrs. The data set is classed as ADME, organism-based. Details: dose 30 mg/kg, route intraperitoneal. The note with it: read-out: Drug uptake. The method, boiled down: as §3
Data set [8] deals with Rattus norvegicus. The data set can be described thus: Ex vivo receptor occupancy in ip dosed rat brain dorsal endopiriform nucleus assessed inhibition of [125I]NPS binding after 30 mins. Type of data set: functional, organism-based. In outline:
as §4

Data set [9] concerns the target T3, Neuropeptide S receptor (Rattus norvegicus, UniProt P0C0L6).
T3 sequence (P0C0L6 whole entry): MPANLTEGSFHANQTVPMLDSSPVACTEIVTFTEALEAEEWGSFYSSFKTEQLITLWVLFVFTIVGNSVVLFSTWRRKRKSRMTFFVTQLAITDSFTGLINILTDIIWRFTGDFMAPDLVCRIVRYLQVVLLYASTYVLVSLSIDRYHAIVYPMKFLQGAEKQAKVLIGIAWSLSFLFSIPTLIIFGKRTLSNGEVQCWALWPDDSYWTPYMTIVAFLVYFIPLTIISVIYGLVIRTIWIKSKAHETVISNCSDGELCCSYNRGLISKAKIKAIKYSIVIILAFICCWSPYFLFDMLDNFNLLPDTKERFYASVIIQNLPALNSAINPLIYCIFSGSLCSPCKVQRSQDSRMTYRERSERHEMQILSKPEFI
Description: Displacement of [3H]quinolinone from rat NPS receptor.

The nature of data set [10]: Drug level in rat cerebrospinal fluid at 30 mg/kg, ip after 2 hrs. Type of data set: ADME, organism-based. Details: dose 30 mg/kg, route intraperitoneal. The note with it: read-out: Drug uptake. The method, boiled down:
as §3

The subject of a further data set is Plasma. Description: Protein binding in human plasma. The data set is classed as ADME, cell-free.
Data set [11] deals with Rattus norvegicus. Description: Ex vivo receptor occupancy in ip dosed rat brain superior coliculus assessed inhibition of [125I]NPS binding after 30 mins. The data set is classed as functional, organism-based. In outline: as §4
In data set [12] the target is ATP-dependent translocase ABCB1 (Homo sapiens, UniProt P08183). Described as §1. The method, boiled down:
as §2

Data set [13] in a line: Drug level in rat cerebrospinal fluid at 30 mg/kg, ip after 0.5 hrs. The data set is classed as ADME, organism-based. The note with it: read-out: Drug uptake. The arrangement: dose 30 mg/kg, route intraperitoneal. The method, boiled down: as §3
A short description of data set [14]: Drug level in rat plasma at 30 mg/kg, ip after 0.5 hrs. The data set is classed as ADME, organism-based. The arrangement: dose 30 mg/kg, route intraperitoneal. The note with it: read-out: Drug uptake. In outline: as §3
Data set [15] is described as follows: Drug level in rat brain at 30 mg/kg, ip after 2 hrs. The note with it: read-out: Drug uptake. Type of data set: ADME, organism-based. The arrangement: dose 30 mg/kg, route intraperitoneal. In outline:
as §3

The target in data set [16] is T3, Neuropeptide S receptor. The data set can be described thus: Displacement of [125I]NPS from NPS receptor in rat brain superior coliculus after 30 mins. The data set is classed as tissue-based. In outline: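 Rat brain sections from vehicle-treated animals (25% HPB cyclodextrin/75% sterile water, ip), preincubated in vitro with titrated compound. Nonspecific binding from co-incubation with 2 µM unlabeled hNPS. 2–3 sections per concentration. Mean ± SEM.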

The subject of data set [17] is Rattus norvegicus. The data set can be described thus: Ex vivo receptor occupancy of NPS receptor in rat brain superior coliculus at 30 mg/kg, ip after 30 mins. Type of data set: functional, organism-based. Details: dose 30 mg/kg. In outline: as §4
For data set [18], the system named is Rattus norvegicus. The data set can be described thus: Ex vivo receptor occupancy of NPS receptor in rat brain dorsal endopiriform nucleus at 30 mg/kg, ip after 30 mins. The data set is classed as functional, organism-based. Details: dose 30 mg/kg. The method, boiled down:
as §4

Data set [19] has as its system Rattus norvegicus. Description: Ex vivo receptor occupancy of NPS receptor in rat brain anterior olfactory nucleus at 30 mg/kg, ip after 30 mins. The data set is classed as functional, organism-based. The arrangement: dose 30 mg/kg. The method, boiled down:
as §4

T2 sequence (P08183 whole entry): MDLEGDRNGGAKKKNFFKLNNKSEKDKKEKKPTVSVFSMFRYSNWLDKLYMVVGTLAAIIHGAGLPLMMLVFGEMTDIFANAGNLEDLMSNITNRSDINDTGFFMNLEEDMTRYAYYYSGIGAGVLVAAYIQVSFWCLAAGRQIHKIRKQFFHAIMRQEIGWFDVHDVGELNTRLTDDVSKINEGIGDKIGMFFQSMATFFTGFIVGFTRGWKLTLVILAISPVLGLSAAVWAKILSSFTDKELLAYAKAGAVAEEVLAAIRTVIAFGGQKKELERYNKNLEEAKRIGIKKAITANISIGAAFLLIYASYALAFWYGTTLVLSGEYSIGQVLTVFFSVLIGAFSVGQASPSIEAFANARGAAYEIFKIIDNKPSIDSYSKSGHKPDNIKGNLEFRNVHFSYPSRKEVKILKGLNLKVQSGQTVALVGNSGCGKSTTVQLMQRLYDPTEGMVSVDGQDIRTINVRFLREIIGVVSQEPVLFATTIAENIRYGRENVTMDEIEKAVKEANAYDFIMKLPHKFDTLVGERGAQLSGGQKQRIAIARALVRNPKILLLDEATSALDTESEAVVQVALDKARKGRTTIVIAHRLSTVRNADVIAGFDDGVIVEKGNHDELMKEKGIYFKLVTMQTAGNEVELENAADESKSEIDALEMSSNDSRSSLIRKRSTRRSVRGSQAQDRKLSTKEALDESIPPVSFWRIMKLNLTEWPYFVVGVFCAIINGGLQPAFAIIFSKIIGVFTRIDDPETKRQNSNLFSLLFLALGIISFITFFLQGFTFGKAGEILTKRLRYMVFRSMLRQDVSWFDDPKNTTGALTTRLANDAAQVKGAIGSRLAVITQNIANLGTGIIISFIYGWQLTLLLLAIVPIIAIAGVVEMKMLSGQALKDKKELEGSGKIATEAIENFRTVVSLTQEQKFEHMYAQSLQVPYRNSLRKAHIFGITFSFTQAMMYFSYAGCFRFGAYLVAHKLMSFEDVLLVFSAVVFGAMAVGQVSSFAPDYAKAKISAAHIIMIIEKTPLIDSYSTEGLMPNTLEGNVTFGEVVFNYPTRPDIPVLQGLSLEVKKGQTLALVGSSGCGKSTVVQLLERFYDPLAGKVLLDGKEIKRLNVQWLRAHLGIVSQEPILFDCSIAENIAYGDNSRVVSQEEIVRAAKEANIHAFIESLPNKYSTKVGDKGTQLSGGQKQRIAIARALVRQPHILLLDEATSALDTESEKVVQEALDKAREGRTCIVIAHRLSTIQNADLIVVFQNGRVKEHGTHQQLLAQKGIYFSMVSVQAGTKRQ
Chain of ATP-dependent translocase ABCB1 (P08183 whole entry): as above

Regarding `CCC(C)(CCN1CCCCC1)N(Cc1cc2ccccc2n(C)c1=O)C(=O)C1CCCCC1` (racemic), the IC50 on Neuropeptide S receptor [1] came out at 7 nM. Also, the Papp in [2] was 28 ×10⁻⁶ cm/s. Also, in data set [3], the fraction unbound was 0.11. In addition, the efflux ratio in [4] came to 43.

For `CCC(C)(CCN1CCOCC1)N(Cc1cc2ccccc2n(C)c1=O)C(=O)C1CCCCC1` (single isomer, unassigned; enantiomer 1) [listing 1 of 2 here], the concentration at 0.5 h in data set [5] came out at 1690 nM; in [13], 101 nM; in data set [14] it was 4340 nM. Besides, the IC50 was determined as 570 nM with Rattus norvegicus [6] (0.5 h); 380 nM in the data set on Rattus norvegicus [8] (0.5 h); 10 nM on Neuropeptide S receptor [1]; 130 nM in the data set on Rattus norvegicus [11] (0.5 h); 1.44 nM on Neuropeptide S receptor [16]. Also, the concentration at 2 h in data set [7] is 2300 nM; in data set [10], 45 nM; in [15] it was 665 nM. At Neuropeptide S receptor [9], this molecule came in with an EC50 of 1.3 nM. The same molecule showed a PPB with Plasma of 82%. Moreover, in data set [12], the permeability is reported as 36 ×10⁻⁶ cm/s.

For the molecule `Cn1c(=O)c(CN(C(=O)C2CCCCC2)C2(CCN3CCOCC3)CCCCC2)cc2ccccc21`, the IC50 on Neuropeptide S receptor [1] is 398 nM.

For the molecule `CCC(C)(CCN1CCOCC1)N(Cc1cc2ccccc2n(C)c1=O)C(=O)C1CCCCC1` (single isomer, unassigned; enantiomer 1) [listing 2 of 2 here], the Activity result in the data set with Rattus norvegicus [6], with Rattus norvegicus [8] and with Rattus norvegicus [11] was “Dose-dependent effect” each time. Also, the result in the data set on Rattus norvegicus [17], with Rattus norvegicus [18] and in the data set on Rattus norvegicus [19] was Active.

As to `Cn1c(=O)c(CN(C(=O)C2CCCCC2)C(C)(C)CCN2CCCCC2)cc2ccccc21`, at Neuropeptide S receptor [1], the IC50 is 31 nM. In addition, in data set [2], the Papp stood at 25 ×10⁻⁶ cm/s. Besides, the efflux ratio in data set [4] was found to be 36.

Regarding `CCC(C)(CCN1CCC(F)CC1)N(Cc1cc2ccccc2n(C)c1=O)C(=O)C1CCCCC1` (racemic), the IC50 on Neuropeptide S receptor [1] stood at 14 nM. Besides, the Papp in data set [2] came to 33 ×10⁻⁶ cm/s. The efflux ratio in [4] amounted to 2.6.

On to `CC(CCN1CCCC1)N(Cc1cc2ccccc2n(C)c1=O)C(=O)C1CCCCC1` (configuration not stated), for which the IC50 on Neuropeptide S receptor [1] stood at 1580 nM.

Turning to `Cn1c(=O)c(CN(C(=O)C2CCCCC2)C(C)(C)CCN2CCOCC2)cc2ccccc21`, the IC50 at Neuropeptide S receptor [1] was found to be 144 nM. Also, the Papp in data set [2] turned out to be 23 ×10⁻⁶ cm/s. For the same molecule, in data set [4], the efflux ratio was 2.

For `CCC(C)(CCN1CCC(F)(F)CC1)N(Cc1cc2ccccc2n(C)c1=O)C(=O)C1CCCCC1` (racemic), the IC50 on Neuropeptide S receptor [1] was 22 nM. Besides, in data set [2], the Papp amounted to 25 ×10⁻⁶ cm/s. For the same molecule, the fraction unbound in [3] is 0.03. Further, in data set [4], the efflux ratio was 1.1.

On to `Cn1c(=O)c(CN(C(=O)C2CCCCC2)C(C)(C)CCN2CCCC2)cc2ccccc21`, for which, at Neuropeptide S receptor [1], the IC50 came to 326 nM.

`CCC(C)(CCN1CCOCC1)N(Cc1cc2ccccc2n(C)c1=O)C(=O)C1CCCCC1` (single isomer, unassigned; enantiomer 2): the IC50 on Neuropeptide S receptor [1] was 785 nM.

In the case of `CN1CCN(C2(CN(Cc3cc4ccccc4n(C)c3=O)C(=O)C3CCCCC3)CCCCC2)CC1`, the IC50 at Neuropeptide S receptor [1] came to 18 nM. The efflux ratio in data set [4] stood at 10.6.

For `CC(CCN1CCOCC1)N(Cc1cc2ccccc2n(C)c1=O)C(=O)C1CCCCC1` (configuration not stated), the IC50 at Neuropeptide S receptor [1] turned out to be 725 nM.

Turning to `CCC(C)(CCN1CCOCC1)N(Cc1cc2ccccc2n(C)c1=O)C(=O)C1CCCCC1` (racemic), the IC50 on Neuropeptide S receptor [1] came out at 23 nM. The Papp in [2] was found to be 18 ×10⁻⁶ cm/s.

As for `CCC(CC)(CCN1CCOCC1)N(Cc1cc2ccccc2n(C)c1=O)C(=O)C1CCCCC1`, the IC50 at Neuropeptide S receptor [1] amounted to 103 nM.
